The source made the active and inactive calls. The calls are words filed in the database; no cut-off is given here.

Assay [1] concerns Rattus norvegicus. In words: Antiallergic activity in po dosed rat assessed as inhibition of ovalbumin-induced passive cutaneous anaphylaxis. In kind it is functional. As to conditions: for ED50: read-out: ID50 (the source's name). The method in brief: (§1)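 Passive cutaneous anaphylaxis in rats sensitized intradermally with antiserum 48 h before iv challenge with 1 mg ovalbumin plus 0.25% Evans Blue. Drug was suspended in 1% gum tragacanth in saline and given orally 10-15 min before antigen. Spot diameter was read on reflected dorsal skin. Percent inhibition was taken against the extrapolated base value. Groups of five; ID50 in mg/kg.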

The subject of assay [2] is Rattus norvegicus. In words: Antiallergic activity in rat assessed as inhibition of ovalbumin-induced passive cutaneous anaphylaxis at 0.5 mg/kg, iv measured after 14 days. The class given is functional. The method in brief:
(§2)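 Rats were passively sensitized by intradermal injection of antiserum dilutions on the back. 48 h later they received 1 mg ovalbumin iv in 1 mL saline with 0.25% Evans Blue. Compound was dissolved in the antigen solution, using a slight molar excess of sodium bicarbonate if needed, and given with it. Mean orthogonal spot diameter was read on reflected dorsal skin. Percent inhibition was taken against the extrapolated base value. n=5 per group; Student's t test, p≤0.05.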

In assay [3] the test system is Rattus norvegicus. In words: Antiallergic activity in iv dosed rat assessed as inhibition of ovalbumin-induced passive cutaneous anaphylaxis. As to conditions: for ED50: Rattus norvegicus, iv, read-out: ID50 (the source's name). In kind it is functional. The method in brief:
as §2

Assay [4] can be described thus: Antiallergic activity in rat peritoneal mast cells assessed as inhibition of ovalbumin-induced histamine release after 15 mins. In kind it is functional, cell-based. As to conditions: Mast cell, 0.25 h. A digest of the protocol:
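Rat peritoneal mast cells were passively sensitized with the PCA antiserum, washed, and resuspended in Hank's balanced salt solution containing ovalbumin 20 mcg/mL plus drug. After 15 min at 37 °C, histamine released into the supernatant was measured fluorometrically. Value is the concentration giving 50% inhibition.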

In assay [5] the test system is Rattus norvegicus. In words: Antiallergic activity in po dosed rat allergic bronchoconstriction model assessed as reduction in respiratory flow rate administered 15 to 30 mins prior to ovalbumin challenge measured after 10 mins. In kind it is functional. The method in brief: (§3)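 Rats were immunized im with 1 mg ovalbumin on alumina, three times on alternate days. On day 8, 9 or 10 they were anesthetized with pentobarbital 60 mg/kg ip, tracheally cannulated and allowed to breathe spontaneously via a pneumotachograph. Drug was given orally 15 and 30 min before iv jugular 1 mg ovalbumin. Fall in respiratory flow rate and 10-min survival were recorded. Value is the mg/kg po dose inhibiting a 40% flow reduction.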

Assay [6] relates to Rattus norvegicus. In words: Antiallergic activity in po dosed rat allergic bronchoconstriction model assessed as survival from death by bronchoconstriction administered 15 to 30 mins prior to ovalbumin challenge measured after 10 mins. The class given is functional. Particulars: read-out: ID50 (the source's name). The method in brief:
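Rats immunized im with 1 mg ovalbumin on alumina in the nuchal region, three times on alternate days. On day 8, 9 or 10 they were anaesthetised (pentobarbital 60 mg/kg ip), tracheally cannulated and breathed spontaneously. Drug was given po 15 and 30 min before a 1 mg ovalbumin iv (jugular) challenge. Survival was scored over 10 min, giving the po dose that prevents death in 50% of animals.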

Assay [7] concerns Rattus norvegicus. In words: Antiallergic activity in po dosed rat assessed as inhibition of ovalbumin-induced passive cutaneous anaphylaxis relative to doxantrazole. The class given is functional. The method in brief: as §1
Assay [8] deals with Rattus norvegicus. In words: Antiallergic activity in rat assessed as inhibition of ovalbumin-induced passive cutaneous anaphylaxis at 0.5 mg/kg, iv measured after 14 days relative to cromolyn sodium. The class given is functional. The method in brief: as §2
For assay [9], the system named is Rattus norvegicus. The experiment in a line: Antiallergic activity in rat assessed as inhibition of ovalbumin-induced passive cutaneous anaphylaxis at 0.5 mg/kg, iv measured after 14 days relative to doxantrazole. The class given is functional. The method in brief:
as §2

The subject of assay [10] is Rattus norvegicus. The experiment in a line: Antiallergic activity in po dosed rat allergic bronchoconstriction model assessed as reduction in respiratory flow rate administered 15 to 30 mins prior to ovalbumin challenge measured after 10 mins relative to doxantrazole. In kind it is functional. A digest of the protocol: as §3
Assay [11] relates to Rattus norvegicus. In words: Antiallergic activity in po dosed rat allergic bronchoconstriction model assessed as survival from death by bronchoconstriction administered 15 to 30 mins prior to ovalbumin challenge measured after 10 mins relative to doxantrazole. The class given is functional.
For assay [12], the species on record is Cavia porcellus. The experiment in a line: Antagonist activity at histamine receptor in guinea pig ileum assessed as reduction in histamine-induced contractions up to 0.1 mM. The class given is tissue-based.
Assay [13] relates to Rattus norvegicus. In words: Antiallergic activity in rat assessed as inhibition of ovalbumin-induced passive cutaneous anaphylaxis at 10 mg/kg, ip measured after 14 days. In kind it is functional. Particulars: route intraperitoneal.
Assay [14] relates to Rattus norvegicus. In words: Antiallergic activity in rat assessed as inhibition of ovalbumin-induced passive cutaneous anaphylaxis at 1 mg/kg, iv measured after 14 days. In kind it is functional. The method in brief:
as §2

Take `CCOc1ccc2nc3ccc(C(=O)O)cn3c(=O)c2c1`: the ED50 in assay [1] was > 1 mg/kg.
As to `CCCOc1ccc2nc3ccc(C(=O)O)cn3c(=O)c2c1`, in [2], the inhibition in vivo at 0.5 mg/kg was 100%. Also, in assay [1], the ED50 turned out to be 2 mg/kg.
Regarding `Cl.O=C(O)c1ccc2nc3ccccc3c(=O)n2c1`, the inhibition in vivo at 0.5 mg/kg in [2] worked out at 45%. Moreover, the figures for the ED50 in [3] and in assay [1] were 0.5 mg/kg and 2.5 mg/kg, respectively.
Turning to `CCCCOc1ccc2nc3ccc(C(=O)O)cn3c(=O)c2c1`, the inhibition in vivo at 0.5 mg/kg in assay [2] is 88%. The ED50 in assay [1] is > 2 mg/kg.
Turning to `O=C(O)c1ccc2nc3cc4c(cc3c(=O)n2c1)OCO4`, in [2], the inhibition in vivo at 0.5 mg/kg was 30%.
For the molecule `O=C([O-])c1cc(=O)c2c(OCC(O)COc3cccc4oc(C(=O)[O-])cc(=O)c34)cccc2o1.[Na+].[Na+]` [CROMOLYN SODIUM], the ED50 in assay [3] was found to be 1 mg/kg. In addition, in [1], the ID50 result was “inactive”. For the same molecule, the IC50 in assay [4] is 6500 nM.
With `O=C(O)c1ccc2nc3ccc(O)cc3c(=O)n2c1`, the inhibition in vivo at 0.5 mg/kg in assay [2] was 100%. Besides, the ED50 in assay [3] turned out to be 0.05 mg/kg; in assay [1], 5 mg/kg.
Regarding `O=C(O)c1ccc2nc3cc(Cl)ccc3c(=O)n2c1`, in assay [1], the ED50 turned out to be 5 mg/kg.
With `Cc1ccc2nc3ccc(C(=O)O)cn3c(=O)c2c1`, the inhibition in vivo at 0.5 mg/kg in assay [2] was determined as 100%. Further, in [3], the ID100 was found to be 2.5 mg/kg. For the same molecule, the results for the ED50 in assay [3], in [1] and in assay [6] were 0.05 mg/kg, 0.75 mg/kg and 12.5 mg/kg, respectively. Moreover, the IC50 in [4] is 940 nM. Moreover, in [5], the ID40 stood at 9.3 mg/kg. Also, the “fold change (FC)” value in assay [7] worked out at 4; in assay [8], 30; in [9], 30; in assay [10] it was 4.6; in assay [11] it was 10. Moreover, in assay [12], the inhibition entry is “inactive”.
In the case of `O=C(O)c1ccc2nc3cc(O)ccc3c(=O)n2c1`, the inhibition in vivo at 0.5 mg/kg in assay [2] came out at 36%.
Consider `Cc1ccc2c(=O)n3cc(C(=O)O)ccc3nc2c1`, for which, in assay [13], the inhibition in vivo at 10 mg/kg came to 54%.
Regarding `O=C(O)c1ccc2nc3ccc(Cl)cc3c(=O)n2c1`, in assay [2], the inhibition in vivo at 0.5 mg/kg is 40%.
For the molecule `O=C(O)c1ccc2nc3cc(O)c(O)cc3c(=O)n2c1`, the ED50 in [1] is > 1 mg/kg.
`COc1ccc2nc3ccc(C(=O)O)cn3c(=O)c2c1`: the inhibition in vivo at 0.5 mg/kg in assay [2] is 100%. In addition, the ED50 amounted to 0.05 mg/kg in [3] and 0.5 mg/kg in assay [1].
As to `C=CCOc1ccc2nc3ccc(C(=O)O)cn3c(=O)c2c1`, the ED50 in assay [1] was > 1 mg/kg.
Regarding `COc1ccc2c(=O)n3cc(C(=O)O)ccc3nc2c1`, the inhibition in vivo at 1 mg/kg in [14] was 100%. Also, the ED50 in [1] is > 2 mg/kg.
In the case of `COc1cc2nc3ccc(C(=O)O)cn3c(=O)c2cc1OC`, the inhibition in vivo at 0.5 mg/kg in [2] was determined as 100%. For the same molecule, the ED50 was 0.05 mg/kg in [3] and 10 mg/kg in assay [1].
As for `O=C(O)c1ccc2nc3ccc(Br)cc3c(=O)n2c1`, the inhibition in vivo at 0.5 mg/kg in assay [2] was determined as 34%. Further, the ED50 in assay [1] was determined as 1 mg/kg.
On to `O=C(O)c1ccc2nc3ccc(OCCO)cc3c(=O)n2c1`, for which the ED50 in [1] is > 1 mg/kg.
As to `Cc1cc2nc3ccc(C(=O)O)cn3c(=O)c2cc1C`, the inhibition in vivo at 0.5 mg/kg in assay [2] came out at 25%. Moreover, in assay [1], the ED50 was determined as 2 mg/kg.
As to `O=C1c2ccccc2S(=O)(=O)c2cc(-c3nn[nH]n3)ccc21` [DOXANTRAZOLE], the ID100 in assay [3] stood at 10 mg/kg. The ED50 in [3] worked out at 1.5 mg/kg; in assay [1] it was 5 mg/kg; in assay [6], 125 mg/kg. The IC50 in [4] is 480 nM. The ID40 in [5] was 43 mg/kg.

Usually inhibition in vivo stands for the change of the read-out against control, counted positive when it falls. As usually defined, the IC50 is the concentration at which inhibition is half-maximal.
